# Compound activity deposited in PubChem BioAssay by Sanford-Burnham Center for Chemical Genomics.
# Most compounds without a hit are left out; they make up all but 3.3% or so of the library.
# SENP8 block-1: blocks human SENP8 cleavage of Nedd8 substrate. inhibition, % at 20 µM. recombinant SENP8, Nedd8 substrate fluorescence. AID 602440. hit rate 0.64% among 360,000; in the data active means inhibition mostly above about 40%, no sharp cut-off; inactive means mostly below about 27%
# Target sequence (Q96LD8 whole entry, looked up): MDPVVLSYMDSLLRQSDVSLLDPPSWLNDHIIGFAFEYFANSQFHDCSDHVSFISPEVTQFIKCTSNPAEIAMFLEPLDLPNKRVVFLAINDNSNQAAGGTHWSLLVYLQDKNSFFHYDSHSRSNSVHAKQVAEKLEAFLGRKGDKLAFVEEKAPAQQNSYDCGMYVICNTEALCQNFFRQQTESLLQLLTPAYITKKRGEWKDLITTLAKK
# SENP8 block-2: blocks the human protease SENP8. AID 2540. hit rate 1.2% among 330,000. Q96LD8. purified SENP8, Z-RLRGG-aminoluciferin cleavage, luminescence. inhibition, % at 10 µM; in the data active means inhibition above about 50%
# SENP1 FRET inh: SENP1 (human) catalytic domain inhibition | hit rate 0.21% among 360,000 | Q9P0U3 | AID 624204 | inhibition, % at 10 µM | recombinant SENP1 catalytic domain, CyPet-SUMO1-YPet FRET cleavage;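 active means inhibition at least 30% at 10 µM, raw YFP signal under a set limit, fluorescence ratio 0.5 to 1.5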;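 further: 0% = enzyme with DMSO and 100% = no enzyme wells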
# Target sequence (Q9P0U3 419-644 limits assumed): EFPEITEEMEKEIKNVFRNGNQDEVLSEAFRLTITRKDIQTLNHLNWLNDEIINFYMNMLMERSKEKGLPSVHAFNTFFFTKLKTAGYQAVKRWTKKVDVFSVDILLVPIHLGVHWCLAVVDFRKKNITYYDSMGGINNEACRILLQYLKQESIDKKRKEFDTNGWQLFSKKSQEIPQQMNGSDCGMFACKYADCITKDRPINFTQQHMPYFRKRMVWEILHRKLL
#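 System: Recombinant human SENP1 catalytic domain, His6-tagged | Incubation: Enzyme reaction for 50 min at room temperature, dark | Medium: Tris pH 8 with BME, BSA, NP40 and catalase | Also added: 25 nM SUMO1 FRET substrate | Compound: 10 µM single point, 0.5% DMSO | Measured by: FRET fluorescence in CFP and YFP emission channels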
# CendR NRP1 mod: NRP-1/CendR interaction modulation; inhibition, % at 25 µM; O14786; hit rate 0.85% among 360,000; FAM-RPARPAR peptide binding to NRP-1, fluorescence polarization; AID 602438;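 active means inhibition or corrected inhibition above about 18%, plus a signal ratio from 0.5 to 1.5, limit read from the data, passing the limit was not always enough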
# SENP6 block: blocks the human protease SENP6; Q9GZR1; Recombinant SENP6 catalytic domain, aminoluciferin luminescence; hit rate 1.8% among 330,000; inhibition, % at 10 µM;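 active means inhibition above about 50% at the single tested dose, limit read from the data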;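 further: plate controls were DMSO wells with enzyme for no effect and DMSO wells lacking enzyme for full effect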
# SENP7 inh: SENP7 protease inhibition. Q9BQF6. recombinant SENP7, Z-RLRGG-aminoluciferin luminescence, 40 min. inhibition, % at 5 µM. hit rate 1.5% among 330,000;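 active means inhibition above about 50% at the single test dose, limit read from the data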;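 further: plate controls were DMSO with enzyme for no effect and no enzyme buffer wells for full effect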
# SENP8 conf: human SENP8 inhibition, confirmed; shares compounds with SENP7 inh; Recombinant SENP8, Z-RLRGG-aminoluciferin luminescence, 60 min; inhibition, % at 12.5 µM; hit rate 40% among 6,200;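 active means mean inhibition across replicates above about 50%, limit read from the data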
# SENP6 conf: confirmation of human SENP6 protease inhibitors | shares compounds with SENP7 inh | recombinant SENP6, Z-RLRGG-aminoluciferin luminescence | inhibition, % at 12.5 µM | hit rate 58% among 6,200 | AID 488915
# SENP7 conf: confirmation of human SENP7 protease inhibitors; shares compounds with SENP7 inh; recombinant SENP7, Z-RLRGG-aminoluciferin luminescence, 40 min; inhibition, % at 12.5 µM; hit rate 69% among 6,200; AID 488917
# Casp3 SENP sel: inhibits human caspase-3 in SENP selectivity test; shares compounds with SENP7 inh; purified caspase-3, Z-DEVD-aminoluciferin luminescence, 60 min; inhibition, % at 12.5 µM; hit rate 60% among 6,200;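 active means mean inhibition above about 50%, limit read from the data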;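 further: plate controls were enzyme with DMSO for no effect and wells without caspase-3 for full effect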
# Target sequence (P42574 28-227 limits assumed): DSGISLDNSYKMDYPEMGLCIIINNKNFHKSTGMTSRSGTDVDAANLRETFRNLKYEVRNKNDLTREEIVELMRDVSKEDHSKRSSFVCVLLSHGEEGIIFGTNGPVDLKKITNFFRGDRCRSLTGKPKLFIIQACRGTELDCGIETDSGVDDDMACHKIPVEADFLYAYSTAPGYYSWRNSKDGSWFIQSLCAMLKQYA
# SENP luc ctr: luminescence interference (SENP counter-screen). shares compounds with SENP7 inh. Pre-incubated SENP8/Z-RLRGG-aminoluciferin, luciferase luminescence interference. inhibition, % at 12.5 µM. hit rate 39% among 6,200. AID 488919;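 active means mean inhibition above about 50% when retested at one dose, limit read from the data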;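 further: plate controls were DMSO wells with completed reaction for no effect and substrate without enzyme for full effect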
# * hit, by the source's call; / = not tested or not shown.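 How the source made its calls, unless noted: active means mean inhibition above about 50% in the one-dose retest (limit read from the data); inactive means the rest.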
SMILES,SENP8 block-1,SENP8 block-2,SENP1 FRET inh,CendR NRP1 mod,SENP6 block,SENP7 inh,SENP8 conf,SENP6 conf,SENP7 conf,Casp3 SENP sel,SENP luc ctr
CC(C)CNC(=O)C1C(=O)Nc2ccccc2C(=O)N1C1CCCCC1 (configuration not stated),4.6,/,0.0,-1.2,/,/,/,/,/,/,/
CSc1nc2nc(-c3ccccc3)cc(=O)n2[nH]1,18.6,11.0,-0.1,24.5,53.3*,9.3,27.3,22.3,63.8*,74.8*,50.3*
COc1ccc2[nH]c3c(=O)n(Cc4ccc(C(=O)N5CCCC5)cc4)c(=S)[nH]c3c2c1,-245.8,46.6,-2.9,-3.1,66.1*,21.5,11.1,24.4,17.4,17.2,4.3
COc1cc(/C=C2\NC(=S)NC2=O)ccc1OCc1cccc(C(=O)O)c1,-82.5,-11.8,-4.0,-54.0,27.9,-3.9,/,/,/,/,/
CCc1cccc(NC(=O)c2cnn(-c3ccccc3)c2C)c1,11.0,82.9*,1.3,-3.7,89.7*,85.2*,1.8,86.8*,97.6*,81.4*,81.0*
Cc1ccc(/C(N)=N/OC(=O)c2ccco2)cc1,13.0,89.2*,0.9,4.5,72.9*,95.4*,76.1*,94.8*,101.7*,90.8*,67.6*
COc1cc(/C=C2\OC(=O)c3c(OC)cccc32)ccc1O,-402.4,23.7,-17.8,-3.2,64.4*,46.8,25.6,29.2,82.3*,57.8*,68.4*
CCc1ccc2oc(-c3ccc(NC(C)=O)cc3)nc2c1,-446.0,72.4*,1.1,-20.9,75.1*,78.1*,43.7,78.8*,95.9*,32.7,17.7
CCNC(=O)C1CCCN(C(=O)c2cc(F)cc(F)c2)CC1 (configuration not stated),18.4,/,4.0,3.0,/,/,/,/,/,/,/
O=C(NN=c1c(=O)c2ccccc2c1=O)c1ccccc1,69.3*,71.2*,3.2,9.8,75.8*,83.8*,-15.6,70.9*,19.3,-2.6,3.0
COc1cccc2cc(-c3nnc(-c4ccccc4)o3)c(=O)oc12,-222.9,73.8*,-9.2,-8.5,92.1*,89.9*,-0.2,1.6,3.4,5.4,9.8
O=C(NNc1nc2ccc(F)cc2s1)c1cccc(F)c1,0.3,22.0,1.6,-8.8,49.3,8.2,/,/,/,/,/
CCOc1ccc(C(=O)Nc2nc(C)c(C(=O)OC)s2)cc1,-112.8,43.5,-3.3,4.2,53.7*,91.9*,31.4,30.4,36.3,49.8,12.4
Cc1cc[n+](-c2[nH]c(=O)sc2/C=N/N=C(\[O-])c2ccncc2)cc1C,21.8,-23.4,1.7,-5.2,-3.6,-18.9,/,/,/,/,/
COc1cc(OC)cc(C(=O)Nc2ccc(Nc3ccccc3)cc2)c1,2.8,60.3*,-1.2,3.8,79.5*,58.0*,65.1*,61.3*,84.6*,32.0,21.1
c1cc(-c2ccsc2)n2cnnc2c1,-110.5,/,-0.4,-23.2,/,/,/,/,/,/,/
C=CCNC(=O)c1ccc(NC(=O)C2=CSCCO2)cc1,4.0,68.9*,2.4,8.2,72.6*,76.9*,74.3*,72.5*,92.7*,90.5*,72.8*
COc1ccccc1NC(=O)/C=C/c1ccc2c(c1)OCO2,1.5,65.2*,0.5,3.6,72.7*,68.2*,78.2*,75.3*,93.2*,72.8*,35.6
O=C(O)CCC(=O)c1ccc2c(c1)OCCCO2,12.2,-12.2,2.6,-5.0,0.8,-1.5,/,/,/,/,/
COc1cccc(-c2cccc3c2NC(=O)C3(C)Cc2ccccc2F)c1 (configuration not stated),22.9,/,0.7,-2.8,/,/,/,/,/,/,/
O=C(Nc1ccc2c(c1)oc1ccccc12)c1ccc2c(c1)OCO2,-17.1,10.2,-0.4,-15.3,25.6,61.3*,-6.2,6.8,7.4,3.7,3.0
Cc1ccc(OCCNC(=O)[C@H]2O[C@@H](n3cnc4c(N)ncnc43)[C@H](O)[C@@H]2O)cc1C,14.0,/,1.9,-10.8,/,/,/,/,/,/,/
CCN1C(=O)[C@H]2[C@H]3CN=C(SCc4ccc(C)cc4)N3[C@@](CC)(C(=O)OC)[C@H]2C1=O,8.5,/,1.4,1.5,/,-1.1,/,/,/,/,/
COC(=O)c1ccc(CNC(=O)CC[C@H]2O[C@@H](n3cc(C)c(=O)[nH]c3=O)C[C@@H]2O)cc1,24.2,/,-0.4,-4.7,/,/,/,/,/,/,/
CC(C)(C)NC(=S)Nc1ccc(Nc2ccccc2)cc1,9.4,17.5,0.7,3.7,32.3,50.5*,-3.4,1.6,6.8,1.9,4.1
SMILES,SENP8 block-1,SENP8 block-2,SENP1 FRET inh,CendR NRP1 mod,SENP6 block,SENP7 inh,SENP8 conf,SENP6 conf,SENP7 conf,Casp3 SENP sel,SENP luc ctr
N#C/C(=N/Nc1ccc([N+](=O)[O-])cc1)C(=N)N1CCCCC1,29.8,/,13.0,-20.6,/,/,/,/,/,/,/
O=C(Cn1nnc(-c2ccc3c(c2)OCO3)n1)Nc1ccccc1C(=O)O,-3.6,80.3*,0.1,-1.6,89.0*,60.3*,48.3,87.2*,97.0*,86.7*,86.6*
COc1cccc(NC(=O)c2cc3ccccc3o/c2=N\O)c1,17.5,96.4*,0.9,-5.4,98.5*,99.8*,97.9*,98.8*,101.3*,96.0*,97.3*
COc1ccc(OC)c(CCNC(=O)CCCC(=O)n2ncc3cc(C)ccc32)c1,1.9,11.5,1.3,6.1,-2.3,0.5,/,/,/,/,/
Cc1ccccc1NC(=O)Nc1cccs1,19.6,-13.1,-12.0,-1.8,6.0,-6.1,/,/,/,/,/
COC(=O)c1cc(CNC(=O)c2ccc(S(=O)(=O)N(C)c3ccccc3)cc2)ccc1OC,-11.6,5.0,-0.8,-5.2,14.4,1.8,/,/,/,/,/
CCOc1ccccc1OCCCC(=O)Nc1cc(S(=O)(=O)N2CCCCC2)ccc1C,19.3,/,1.5,-5.5,/,/,/,/,/,/,/
CC(=O)Nc1ccc(S(=O)(=O)/N=C2\C(=O)c3ccccc3C([O-])=C2n2cc[n+](-c3ccccn3)c2)cc1,55.5*,52.8*,-23.9,11.2,76.8*,35.5,70.2*,87.6*,61.3*,53.7*,4.1
c1ccc(-n2nc3c(ccc4cnnc43)[nH]2)cc1,-478.7,73.9*,1.5,-13.6,89.2*,86.6*,50.1*,82.6*,96.8*,70.8*,30.0
COc1ccc2nc(-c3ccc(F)cc3)sc2c1,-475.9,73.7*,-1.9,-4.7,97.1*,97.0*,95.4*,96.8*,101.1*,94.6*,77.8*
CC1(C(=O)Nc2ccc3c(c2)OCO3)CCN1C(=O)CCc1ccc(Cl)cc1Cl (configuration not stated),14.5,/,0.2,-6.3,/,/,/,/,/,/,/
